# ChEMBL document CHEMBL1649231, “In vitro activities of panduratin A against clinical Staphylococcus strains” (2009)
# Columns and labels:
# Type in all cases: functional
# Staphylococcus aureus [1] = assay: Bactericidal activity against methicillin-susceptible Staphylococcus aureus after 24 hrs by plate counting method
# Summary of the method: (§1)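 Clinical staphylococcal isolates from patient body fluids, blood, genital secretions, pus or sputum; species by conventional methods or Vitek. Twofold dilutions in Mueller-Hinton broth, inoculum 5 × 10^5 CFU/ml, 37°C aerobic 24 h (CLSI M7-A6 microdilution). About 100 μl from each well without visible growth spread on MHA; 37°C 24 h. MBC = lowest concentration giving no growth on agar.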
# Staphylococcus simulans [2] = assay: Antimicrobial activity against methicillin-susceptible coagulase-negative Staphylococcus simulans assessed as resistant isolates after 24 hrs by broth microdilution method
# Staphylococcus simulans [3] = assay: Antimicrobial activity against methicillin-susceptible coagulase-negative Staphylococcus simulans after 24 hrs by broth microdilution method
# Summary of the method: (§2)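 Clinical isolates came from blood, body fluids, genital secretions, pus or sputum, identified conventionally or by Vitek. MICs were run by CLSI M7-A6 broth microdilution in Mueller-Hinton broth with 5 × 10^5 CFU/ml inoculum. Agents were twofold serially diluted, starting from 10% DMSO. Drug-free and uninoculated controls were included. Plates were incubated aerobically at 37°C for 24 h; MIC is the lowest concentration giving no visible growth.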
# Staphylococcus aureus [4] = assay: Antimicrobial activity against methicillin-resistant Staphylococcus aureus assessed as intermediate resistant isolates after 24 hrs by broth microdilution method
# Mammaliicoccus sciuri [5] = assay: Antimicrobial activity against methicillin-resistant coagulase-negative Staphylococcus sciuri assessed as susceptible isolates after 24 hrs by broth microdilution method
# [6] = system: Staphylococcus epidermidis; assay: Bactericidal activity against methicillin-susceptible coagulase-negative Staphylococcus epidermidis after 24 hrs by plate counting method; summary of the method: as §1
# Staphylococcus simulans [7] = assay: Antimicrobial activity against methicillin-susceptible coagulase-negative Staphylococcus simulans assessed as susceptible isolates after 24 hrs by broth microdilution method
# Summary of the method: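 Clinical isolates from blood, body fluids, pus, sputum or genital secretions, identified conventionally or by Vitek, were tested alongside ATCC 29213 and ATCC 12228 controls. CLSI M7-A6 broth microdilution in Mueller-Hinton broth used twofold dilutions from a 10% DMSO solution and 5 × 10^5 CFU/ml inoculum. Drug-free and uninoculated wells served as controls; incubation was aerobic at 37°C for 24 h. MIC was the lowest concentration with no visible growth.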
# [8] = system: Staphylococcus epidermidis; assay: Bactericidal activity against methicillin-resistant coagulase-negative Staphylococcus epidermidis after 24 hrs by plate counting method
# Staphylococcus simulans [9] = assay: Bactericidal activity against methicillin-susceptible coagulase-negative Staphylococcus simulans after 24 hrs by plate counting method; summary of the method: as §1
# [10] = system: Staphylococcus haemolyticus; assay: Antimicrobial activity against methicillin-resistant coagulase-negative Staphylococcus haemolyticus assessed as resistant isolates after 24 hrs by broth microdilution method
# [11] = system: Staphylococcus haemolyticus; assay: Bactericidal activity against methicillin-resistant coagulase-negative Staphylococcus haemolyticus after 24 hrs by plate counting method
# Staphylococcus simulans [12] = assay: Antimicrobial activity against methicillin-resistant coagulase-negative Staphylococcus simulans assessed as resistant isolates after 24 hrs by broth microdilution method
# Staphylococcus aureus [13] = assay: Antimicrobial activity against methicillin-resistant Staphylococcus aureus after 24 hrs by broth microdilution method; summary of the method: as §2
# Staphylococcus hominis [14] = assay: Antimicrobial activity against methicillin-resistant coagulase-negative Staphylococcus hominis assessed as susceptible isolates after 24 hrs by broth microdilution method
# [15] = system: Staphylococcus epidermidis; assay: Antimicrobial activity against methicillin-resistant coagulase-negative Staphylococcus epidermidis assessed as resistant isolates after 24 hrs by broth microdilution method
# Staphylococcus hominis [16] = assay: Antimicrobial activity against methicillin-resistant coagulase-negative Staphylococcus hominis assessed as intermediate resistant isolates after 24 hrs by broth microdilution method
# [17] = system: Staphylococcus haemolyticus; assay: Antimicrobial activity against methicillin-resistant coagulase-negative Staphylococcus haemolyticus assessed as intermediate resistant isolates after 24 hrs by broth microdilution method
# Staphylococcus aureus [18] = assay: Antimicrobial activity against methicillin-susceptible Staphylococcus aureus assessed as resistant isolates after 24 hrs by broth microdilution method
# Mammaliicoccus sciuri [19] = assay: Bactericidal activity against methicillin-susceptible coagulase-negative Staphylococcus sciuri after 24 hrs by plate counting method; summary of the method: as §1
# Staphylococcus simulans [20] = assay: Bactericidal activity against methicillin-resistant coagulase-negative Staphylococcus simulans after 24 hrs by plate counting method; summary of the method: as §1
# Staphylococcus hominis [21] = assay: Antimicrobial activity against methicillin-susceptible coagulase-negative Staphylococcus hominis assessed as intermediate resistant isolates after 24 hrs by broth microdilution method; conditions: pooled result: one value given for 5 cell lines, strains, targets or settings
# Staphylococcus hominis [22] = assay: Antimicrobial activity against methicillin-resistant coagulase-negative Staphylococcus hominis assessed as resistant isolates after 24 hrs by broth microdilution method
# [23] = system: Staphylococcus epidermidis; assay: Antimicrobial activity against methicillin-resistant coagulase-negative Staphylococcus epidermidis assessed as susceptible isolates after 24 hrs by broth microdilution method
# [24] = system: Staphylococcus epidermidis; assay: Antimicrobial activity against methicillin-susceptible coagulase-negative Staphylococcus epidermidis assessed as resistant isolates after 24 hrs by broth microdilution method
# [25] = system: Staphylococcus haemolyticus; assay: Antimicrobial activity against methicillin-resistant coagulase-negative Staphylococcus haemolyticus assessed as susceptible isolates after 24 hrs by broth microdilution method
# Mammaliicoccus sciuri [26] = assay: Antimicrobial activity against methicillin-resistant coagulase-negative Staphylococcus sciuri after 24 hrs by broth microdilution method; summary of the method: as §2
# Mammaliicoccus sciuri [27] = assay: Antimicrobial activity against methicillin-susceptible coagulase-negative Staphylococcus sciuri assessed as resistant isolates after 24 hrs by broth microdilution method
# Staphylococcus simulans [28] = assay: Antimicrobial activity against methicillin-resistant coagulase-negative Staphylococcus simulans assessed as susceptible isolates after 24 hrs by broth microdilution method
# [29] = system: Staphylococcus haemolyticus; assay: Antimicrobial activity against methicillin-susceptible coagulase-negative Staphylococcus haemolyticus after 24 hrs by broth microdilution method; summary of the method: as §2
# Staphylococcus simulans [30] = assay: Antimicrobial activity against methicillin-resistant coagulase-negative Staphylococcus simulans assessed as intermediate resistant isolates after 24 hrs by broth microdilution method
# Mammaliicoccus sciuri [31] = assay: Antimicrobial activity against methicillin-susceptible coagulase-negative Staphylococcus sciuri after 24 hrs by broth microdilution method; summary of the method: as §2
# Staphylococcus hominis [32] = assay: Antimicrobial activity against methicillin-susceptible coagulase-negative Staphylococcus hominis after 24 hrs by broth microdilution method; summary of the method: as §2
# Mammaliicoccus sciuri [33] = assay: Bactericidal activity against methicillin-resistant coagulase-negative Staphylococcus sciuri after 24 hrs by plate counting method; summary of the method: as §1
# Staphylococcus hominis [34] = assay: Antimicrobial activity against methicillin-susceptible coagulase-negative Staphylococcus hominis assessed as susceptible isolates after 24 hrs by broth microdilution method
# Staphylococcus aureus [35] = assay: Antimicrobial activity against methicillin-susceptible Staphylococcus aureus after 24 hrs by broth microdilution method; summary of the method: as §2
# Staphylococcus aureus [36] = assay: Antimicrobial activity against methicillin-susceptible Staphylococcus aureus assessed as intermediate resistant isolates after 24 hrs by broth microdilution method
# [37] = Staphylococcus epidermidis, 24 h
compound,measurement,setting,value
GENTAMICIN,MBC,Staphylococcus aureus [1],0.5 µg/mL
same,MBC50,Staphylococcus aureus [1],8 µg/mL
same,MBC90,Staphylococcus aureus [1],128 µg/mL
same,Activity,Staphylococcus simulans [2],27%
same,MIC50,Staphylococcus simulans [3],0.125 µg/mL
same,MIC90,Staphylococcus simulans [3],32 µg/mL
same,Activity,Staphylococcus aureus [4],22%
same,Activity,Mammaliicoccus sciuri [5],7%
same,MBC,[6],0.25 µg/mL
same,MBC50,[6],1 µg/mL
same,MBC90,[6],64 µg/mL
same,Activity,Staphylococcus simulans [7],73%
same,MBC,[8],0.25 µg/mL
same,MBC50,[8],8 µg/mL
same,MBC90,[8],128 µg/mL
same,MBC,Staphylococcus simulans [9],0.25 µg/mL
same,MBC50,Staphylococcus simulans [9],1 µg/mL
same,MBC90,Staphylococcus simulans [9],64 µg/mL
same,Activity,[10],48%
same,MBC,[11],0.25 µg/mL
same,MBC50,[11],8 µg/mL
same,MBC90,[11],128 µg/mL
same,Activity,Staphylococcus simulans [12],48%
same,MIC50,Staphylococcus aureus [13],32 µg/mL
same,MIC90,Staphylococcus aureus [13],64 µg/mL
same,Activity,Staphylococcus hominis [14],45%
same,Activity,[15],48%
same,Activity,Staphylococcus hominis [16],7%
same,Activity,[17],7%
same,Activity,Staphylococcus aureus [18],48%
same,MBC,Mammaliicoccus sciuri [19],0.25 µg/mL
same,MBC50,Mammaliicoccus sciuri [19],1 µg/mL
same,MBC90,Mammaliicoccus sciuri [19],64 µg/mL
same,MBC,Staphylococcus simulans [20],0.25 µg/mL
same,MBC50,Staphylococcus simulans [20],8 µg/mL
same,MBC90,Staphylococcus simulans [20],128 µg/mL
same,Activity,Staphylococcus hominis [21],0%
same,Activity,Staphylococcus hominis [22],48%
same,Activity,[23],45%
same,Activity,[24],27%
same,Activity,[25],45%
same,MIC50,Mammaliicoccus sciuri [26],8 µg/mL
same,MIC90,Mammaliicoccus sciuri [26],64 µg/mL
same,Activity,Mammaliicoccus sciuri [27],27%
same,Activity,Staphylococcus simulans [28],7%
same,MIC50,[29],0.125 µg/mL
same,MIC90,[29],32 µg/mL
same,Activity,Staphylococcus simulans [30],7%
same,MIC50,Mammaliicoccus sciuri [31],0.125 µg/mL
same,MIC90,Mammaliicoccus sciuri [31],32 µg/mL
same,MIC50,Staphylococcus hominis [32],0.125 µg/mL
same,MIC90,Staphylococcus hominis [32],32 µg/mL
same,MBC,Mammaliicoccus sciuri [33],0.25 µg/mL
same,MBC50,Mammaliicoccus sciuri [33],8 µg/mL
same,MBC90,Mammaliicoccus sciuri [33],128 µg/mL
same,Activity,Staphylococcus hominis [34],73%
same,MIC50,Staphylococcus aureus [35],4 µg/mL
same,MIC90,Staphylococcus aureus [35],64 µg/mL
same,Activity,Staphylococcus aureus [36],0%
CN[C@H](CC(C)C)C(=O)N[C@H]1C(=O)N[C@@H](CC(N)=O)C(=O)N[C@H]2C(=O)N[C@H]3C(=O)N[C@H](C(=O)N[C@H](C(=O)O)c4cc(O)cc(O)c4-c4cc3ccc4O)[C@H](O)c3ccc(c(Cl)c3)Oc3cc2cc(c3O[C@@H]2O[C@H](CO)[C@@H](O)[C@H](O)[C@H]2O[C@H]2C[C@](C)(N)[C@H](O)[C@H](C)O2)Oc2ccc(cc2Cl)[C@H]1O [VANCOMYCIN],MBC50,Staphylococcus aureus [1],1 µg/mL
same,MBC90,Staphylococcus aureus [1],2 µg/mL
same,MBC,"Staphylococcus aureus [1]; Staphylococcus aureus, 24 h",0.25 µg/mL
same,Activity,Staphylococcus simulans [2],12%
same,MIC50,Staphylococcus simulans [3],0.25 µg/mL
same,MIC90,Staphylococcus simulans [3],1 µg/mL
same,Activity,Staphylococcus aureus [4],0%
same,Activity,Mammaliicoccus sciuri [5],0%
same,MBC50,[6],1 µg/mL
same,MBC90,[6],4 µg/mL
same,MBC,[6]; [37],0.125 µg/mL
same,Activity,Staphylococcus simulans [7],100%
same,MBC50,[8],2 µg/mL
same,MBC90,[8],4 µg/mL
same,MBC,[8]; [37],0.5 µg/mL
same,MBC50,Staphylococcus simulans [9],1 µg/mL
same,MBC90,Staphylococcus simulans [9],4 µg/mL
same,MBC,"Staphylococcus simulans [9]; Staphylococcus simulans, 24 h",0.125 µg/mL
same,Activity,[10],0%
same,MBC50,[11],2 µg/mL
same,MBC90,[11],4 µg/mL
same,MBC,"[11]; Staphylococcus haemolyticus, 24 h",0.5 µg/mL
same,Activity,Staphylococcus simulans [12],0%
same,MIC50,Staphylococcus aureus [13],0.5 µg/mL
same,MIC90,Staphylococcus aureus [13],0.5 µg/mL
same,Activity,Staphylococcus hominis [14],100%
same,Activity,[15],0%
same,Activity,Staphylococcus hominis [16],0%
same,Activity,[17],0%
same,Activity,Staphylococcus aureus [18],0%
same,MBC50,Mammaliicoccus sciuri [19],1 µg/mL
same,MBC90,Mammaliicoccus sciuri [19],4 µg/mL
same,MBC,"Mammaliicoccus sciuri [19]; Mammaliicoccus sciuri, 24 h",0.125 µg/mL
same,MBC50,Staphylococcus simulans [20],2 µg/mL
same,MBC90,Staphylococcus simulans [20],4 µg/mL
same,MBC,"Staphylococcus simulans [20]; Staphylococcus simulans, 24 h",0.5 µg/mL
same,Activity,Staphylococcus hominis [21],0%
same,Activity,Staphylococcus hominis [22],0%
same,Activity,[23],100%
same,Activity,[24],0%
same,Activity,[25],100%
same,MIC,Mammaliicoccus sciuri [26],0.125 µg/mL
same,MIC50,Mammaliicoccus sciuri [26],0.125 µg/mL
same,MIC90,Mammaliicoccus sciuri [26],2 µg/mL
same,Activity,Mammaliicoccus sciuri [27],0%
same,Activity,Staphylococcus simulans [28],0%
same,MIC50,[29],0.25 µg/mL
same,MIC90,[29],1 µg/mL
same,Activity,Staphylococcus simulans [30],0%
same,MIC50,Mammaliicoccus sciuri [31],0.25 µg/mL
same,MIC90,Mammaliicoccus sciuri [31],1 µg/mL
same,MIC50,Staphylococcus hominis [32],0.25 µg/mL
same,MIC90,Staphylococcus hominis [32],1 µg/mL
same,MBC50,Mammaliicoccus sciuri [33],2 µg/mL
same,MBC90,Mammaliicoccus sciuri [33],4 µg/mL
same,MBC,"Mammaliicoccus sciuri [33]; Mammaliicoccus sciuri, 24 h",0.5 µg/mL
same,Activity,Staphylococcus hominis [34],100%
same,MIC50,Staphylococcus aureus [35],0.25 µg/mL
same,MIC90,Staphylococcus aureus [35],0.5 µg/mL
same,Activity,Staphylococcus aureus [36],0%
